Source: ChEMBL document CHEMBL4680086, “Antiangiogenic Effect of (±)-Haloperidol Metabolite II Valproate Ester [(±)-MRJF22] in Human Microvascular Retinal Endothelial Cells” (J Med Chem, 2016)
Values after ≈ are worked out from the molar mass of the structure shown. Active and inactive are the calls of the source. No cut-off for these calls is given here.

Tests used:
[1] = Solubility in water incubated for 1 hr by HPLC analysis; type: physicochemical
[2] = Stability in pH 1.3 buffer by HPLC analysis; type: physicochemical
Outline: (§1)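 Chemical stability was tested at 37 °C in aqueous buffer at pH 1.3 (non-enzymatic simulated gastric fluid) or pH 7.4.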

[3] = Stability in pH 7.4 buffer by HPLC analysis; type: physicochemical; outline: as §1
[4] = Stability in rat plasma assessed as compound hydrolysis at 37 degC by HPLC analysis; type: ADME, cell-free
Outline: (§2)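 Compound was incubated in rat or human plasma, and ester hydrolysis was followed. The rate was expressed as the observed rate constant kobs.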

[5] = Stability in human plasma assessed as compound hydrolysis at 37 degC by HPLC analysis; type: ADME, cell-free; outline: as §2
[6] = target: Sigma non-opioid intracellular receptor 1 (Cavia porcellus, UniProt Q60492); assay: Displacement of [3H]-pentazocine from sigma1 receptor in guinea pig brain membranes by scintillation counting; type: cell membranes, Cell membrane
Sigma non-opioid intracellular receptor 1, sequence (Q60492 whole entry): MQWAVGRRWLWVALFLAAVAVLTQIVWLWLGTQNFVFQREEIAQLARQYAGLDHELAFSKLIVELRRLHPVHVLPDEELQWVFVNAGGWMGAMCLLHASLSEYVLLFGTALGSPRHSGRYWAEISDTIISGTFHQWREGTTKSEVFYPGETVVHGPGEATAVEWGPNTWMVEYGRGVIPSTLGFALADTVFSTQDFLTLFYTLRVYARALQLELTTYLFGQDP

[7] = Displacement of [3H]-DTG from sigma2 receptor in guinea pig brain membranes by scintillation counting; type: cell membranes, Cavia porcellus, Cell membrane
D(2) dopamine receptor = D(2) dopamine receptor (Rattus norvegicus, UniProt P61169); assay: Displacement of [3H]-spiperone from DRD2 in rat striatum by scintillation counting; type: tissue-based
D(2) dopamine receptor, sequence (P61169 whole entry): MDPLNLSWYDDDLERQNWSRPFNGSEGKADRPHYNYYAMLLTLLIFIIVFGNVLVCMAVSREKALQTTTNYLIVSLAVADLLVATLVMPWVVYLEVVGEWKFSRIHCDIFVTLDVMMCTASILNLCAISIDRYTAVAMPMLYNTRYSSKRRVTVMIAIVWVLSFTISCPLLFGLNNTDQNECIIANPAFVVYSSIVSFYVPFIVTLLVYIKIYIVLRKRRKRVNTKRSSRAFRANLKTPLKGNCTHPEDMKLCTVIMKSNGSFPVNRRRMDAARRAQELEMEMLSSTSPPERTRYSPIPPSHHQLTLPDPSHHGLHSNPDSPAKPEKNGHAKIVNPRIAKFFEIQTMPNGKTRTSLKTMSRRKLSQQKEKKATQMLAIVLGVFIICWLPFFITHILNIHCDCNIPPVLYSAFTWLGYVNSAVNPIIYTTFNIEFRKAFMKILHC

D(3) dopamine receptor = D(3) dopamine receptor (Rattus norvegicus, UniProt P19020); assay: Displacement of [3H]-7-OH-DPAT from DRD3 in rat olfactory tubercle by scintillation counting; type: tissue-based
D(3) dopamine receptor, sequence (P19020 whole entry): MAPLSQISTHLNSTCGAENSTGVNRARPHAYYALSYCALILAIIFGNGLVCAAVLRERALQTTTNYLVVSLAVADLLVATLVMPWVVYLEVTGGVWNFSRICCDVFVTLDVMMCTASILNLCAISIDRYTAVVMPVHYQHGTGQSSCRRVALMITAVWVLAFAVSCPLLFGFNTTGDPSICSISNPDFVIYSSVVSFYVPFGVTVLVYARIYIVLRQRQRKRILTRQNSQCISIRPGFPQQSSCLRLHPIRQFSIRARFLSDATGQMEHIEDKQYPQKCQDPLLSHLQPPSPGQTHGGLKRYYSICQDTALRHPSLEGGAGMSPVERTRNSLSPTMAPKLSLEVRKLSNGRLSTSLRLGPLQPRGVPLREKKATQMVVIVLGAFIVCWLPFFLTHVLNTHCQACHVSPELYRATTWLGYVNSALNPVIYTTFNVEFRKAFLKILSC

[8] = Cytotoxicity in HREC assessed as reduction in cell viability incubated for 24 hrs by MTT assay; type: functional; conditions: Homo sapiens
Outline: (§3)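 HREC viability measured by MTT test after compound exposure for 24, 48, 72 or 96 h, with concentrations up to 200 μM.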

[9] = Cytotoxicity in HREC assessed as reduction in cell viability incubated for 48 hrs by MTT assay; type: functional; conditions: Homo sapiens
Outline: (§4)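 HREC were exposed to the test agent for 24, 48, 72 or 96 h. Viability was measured by MTT, and IC50 values were derived for each time point.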

[10] = Cytotoxicity in HREC assessed as reduction in cell viability incubated for 72 hrs by MTT assay; type: functional; conditions: Homo sapiens; outline: as §4
[11] = Cytotoxicity in HREC assessed as reduction in cell viability incubated for 96 hrs by MTT assay; type: functional; conditions: Homo sapiens; outline: as §4
[12] = Cytotoxicity in HREC assessed as reduction in cell viability at 5 uM incubated for 24 hrs by MTT assay; type: functional, Homo sapiens; outline: as §3
[13] = Cytotoxicity in HREC assessed as reduction in cell viability at 5 uM incubated for 72 hrs by MTT assay; type: functional, Homo sapiens; outline: as §3
HREC [14] = assay: Cytotoxicity in HREC assessed as reduction in cell viability at 5 uM incubated for 72 hrs in presence of 1 uM sigma1 selective agonist (+)-pentazocine by MTT assay; type: functional; conditions: Homo sapiens
Outline: (§5)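 HREC were co-incubated for 72 h with the test agent plus either the σ1 agonist (+)-pentazocine (1 μM) or the σ2 ligand AC927 (1 μM). Viability was read by MTT test.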

[15] = Cytotoxicity in HREC assessed as reduction in cell viability at 5 uM incubated for 72 hrs in presence of 1 uM sigma2 receptor antagonist AC927 by MTT assay; type: functional, Homo sapiens
Outline: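 HRECs co-incubated with compound and the σ2 ligand AC927 (1 μM) for 72 h. Cell viability read by MTT test.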

[16] = (§6) Cytotoxicity in HREC assessed as reduction in cell counts at 5 uM incubated for 24 hrs under basal conditions by Trypan blue dye exclusion assay; type: functional, Homo sapiens; design: scale not given: the % may be the effect or the level left
Outline: (§7)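 HRECs grown in medium with 1% FBS under basal conditions, no VEGF-A. Exposure 24 or 72 h. Read-out is the count of live cells excluding dye in a Trypan blue exclusion test.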

[17] = (§8) Cytotoxicity in HREC assessed as reduction in cell counts at 5 uM incubated for 72 hrs under basal conditions by Trypan blue dye exclusion assay; type: functional, Homo sapiens; design: scale not given: the % may be the effect or the level left; outline: as §7
[18] = Suppression of VEGF-A-induced pro-angiogenesis in HREC assessed as alive cell number count at 5 uM incubated for 24 hrs by Trypan blue dye exclusion assay (reference value: 52%); type: functional, Homo sapiens
[19] = Suppression of VEGF-A-induced pro-angiogenesis in HREC assessed as alive cell number count at 5 uM incubated for 72 hrs by Trypan blue dye exclusion assay (reference value: 42%); type: functional, Homo sapiens
HREC [20] = assay: Effect on cell migration of in HREC at 5 uM incubated for 24 to 72 hrs by wound healing assay; type: functional; conditions: Homo sapiens, time 24-72 hrs
Outline: (§9)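 A scratch wound was made in a confluent HREC monolayer, which was then kept in 1% FBS medium, either basal or with VEGF-A 80 ng/mL. (+)-Pentazocine (1 or 2 μM) was added where indicated. Wound-edge cell advancement was scored as a percentage at 24 and 72 h after the scratch.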

[21] = (§10) Suppression of VEGF-A-induced cell migration in HREC assessed as crossing cells count at 5 uM incubated for 24 hrs by wound healing assay (reference value: 63%); type: functional, Homo sapiens
[22] = (§11) Suppression of VEGF-A-induced cell migration in HREC assessed as crossing cells count at 5 uM incubated for 72 hrs by wound healing assay (reference value: 26%); type: functional, Homo sapiens
HREC [23] = assay: Suppression of VEGF-A-induced cell migration in HREC assessed as effect on crossing cells count at 5 uM incubated for 24 to 72 hrs in presence of 1 to 2 uM sigma1 selective agonist (+)-pentazocine by wound healing assay; type: functional; conditions: Homo sapiens, time 24-72 hrs; outline: as §9
HREC [24] = assay: Suppression of VEGF-A-induced cell migration in HREC assessed as effect on crossing cells count at 5 uM incubated for 24 to 72 hrs in presence of 1 to 2 uM sigma2 receptor antagonist AC927 by wound healing assay; type: functional; conditions: Homo sapiens, time 24-72 hrs
[25] = (§12) Suppression of VEGF-A-induced angiogenesis in HREC assessed as reduction of the ramification number at 5 uM incubated for 24 hrs by Matrigel based tube formation assay; type: functional, Homo sapiens; design: scale not given: the % may be the effect or the level left
Outline: (§13)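 HRECs plated on Matrigel in the presence of VEGF-A. Emerging branch points (ramification number) from tube formation were quantified by phase-contrast imaging.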

HREC [26] = assay: Suppression of VEGF-A-induced angiogenesis in HREC assessed as reduction of the ramification number at 5 uM incubated for 24 hrs in presence of 2 uM sigma1 selective agonist (+)-pentazocine by Matrigel based tube formation assay; type: functional, tissue-based; conditions: Homo sapiens
Outline: (§14)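 HREC were plated on Matrigel with VEGF-A stimulation. Emerging branch points (ramifications) from cell bodies were counted by phase-contrast imaging.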

HREC [27] = assay: Suppression of VEGF-A-induced angiogenesis in HREC assessed as reduction of the ramification number at 5 uM incubated for 24 hrs in presence of 2 uM sigma2 selective antagonist AC927 by Matrigel based tube formation assay; type: functional, tissue-based; conditions: Homo sapiens; outline: as §14
[28] = target: Histone deacetylase (Homo sapiens) (UniProt Q13547+O15379+Q9UBN7+Q92769+Q9UQL6+Q8WUI4+Q9BY41+Q96DB2+P56524+Q9UKV0+Q969S8); assay: Inhibition of HDAC in human HeLa cell extracts at 5 uM using fluorescently labeled HDAC substrate
HREC [29] = assay: Cytotoxicity in HREC assessed as reduction in cell viability by MTT assay; type: functional; conditions: Homo sapiens, TDE = time-dependent effect; outline: as §4
[30] = Cytotoxicity in HREC assessed as reduction in cell viability at 200 uM incubated for 24 hrs by MTT assay; type: functional, Homo sapiens; outline: as §3
[31] = Cytotoxicity in HREC assessed as reduction in cell viability at 20 uM incubated for 72 hrs by MTT assay; type: functional, Homo sapiens; outline: as §3
HREC [32] = assay: Cytotoxicity in HREC assessed as reduction in cell viability at 20 uM incubated for 72 hrs in presence of 1 uM sigma1 selective agonist (+)-pentazocine by MTT assay; type: functional; conditions: Homo sapiens; outline: as §5
HREC [33] = assay: Cytotoxicity in HREC assessed as reduction in cell viability at 20 uM incubated for 72 hrs in presence of 1 uM sigma2 receptor antagonist AC927 by MTT assay; type: functional; conditions: Homo sapiens; outline: as §5
HREC [34] = assay: as §6; type: functional; conditions: Homo sapiens; outline: as §7
HREC [35] = assay: as §8; type: functional; conditions: Homo sapiens; outline: as §7
HREC [36] = assay: as §10; type: functional; conditions: Homo sapiens
HREC [37] = assay: as §11; type: functional; conditions: Homo sapiens
HREC [38] = assay: Effect on cell migration of in HREC at 2 uM incubated for 24 to 72 hrs by wound healing assay; type: functional; conditions: Homo sapiens, time 24-72 hrs
HREC [39] = assay: Suppression of VEGF-A-induced cell migration in HREC assessed as effect on crossing cells count at 2 uM incubated for 24 to 72 hrs by wound healing assay; type: functional; conditions: Homo sapiens, time 24-72 hrs
HREC [40] = assay: as §12; type: functional; conditions: Homo sapiens; outline: as §13

SMILES: CCCC(CCC)C(=O)OC(CCCN1CCC(O)(c2ccc(Cl)cc2)CC1)c1ccc(F)cc1 (racemic)
- solubility at 1 h [1]: 1400 µg/mL (≈ 2780 µM)
- half-life [2]: 129 h
- half-life [3]: 134 h
- Stabilty [4]: Unstable
- Stabilty [5]: Stable
- Ki [6]: 0.013 µM
- Ki [7]: 0.124 µM
- Ki (D(2) dopamine receptor): > 5 µM
- Ki (D(3) dopamine receptor): > 5 µM
- IC50 ([8]; read-out: IC50): 10.5 µM
- IC50 ([8]; read-out: pIC50 (converted)): 10.5 µM
- IC50 ([9]; read-out: IC50): 11.1 µM
- IC50 ([9]; read-out: pIC50 (converted)): 11.1 µM
- IC50 ([10]; read-out: IC50): 10.1 µM
- IC50 ([10]; read-out: pIC50 (converted)): 10.1 µM
- IC50 ([11]; read-out: IC50): 10.6 µM
- IC50 ([11]; read-out: pIC50 (converted)): 10.6 µM
- Activity [12]: 28%
- Activity [13]: 25%
- Activity (HREC [14]): inactive
- Activity [15]: 18%
- Activity [16]: 32%
- Activity [17]: 52%
- Activity [18]: 28%
- Activity [19]: 30%
- Activity (HREC [20]): inactive
- Activity [21]: 55%
- Activity [22]: 24%
- Activity (HREC [23]): inactive
- Activity (HREC [24]): Active
- Activity [25]: 67%
- Activity (HREC [26]): inactive
- Activity (HREC [27]): Active
- inhibition [28]: inactive

SMILES: OC(CCCN1CCC(O)(c2ccc(Cl)cc2)CC1)c1ccc(F)cc1 (racemic) [HYDROXYHALOPERIDOL]
- Ki [7]: 0.0024 µM
- Ki (D(3) dopamine receptor): 1.02 µM
- IC50 ([8]; read-out: IC50): > 200 µM
- IC50 ([9]; read-out: IC50): 128 µM
- IC50 ([9]; read-out: pIC50 (converted)): 128 µM
- IC50 ([10]; read-out: IC50): 68.7 µM
- IC50 ([10]; read-out: pIC50 (converted)): 68.7 µM
- IC50 ([11]; read-out: IC50): 56.6 µM
- IC50 ([11]; read-out: pIC50 (converted)): 56.6 µM
- Activity (HREC [29]): Tde
- Activity [30]: <50%
- Activity [31]: 29%
- Activity (HREC [32]): inactive
- Activity (HREC [33]): inactive
- Activity (HREC [34]): inactive
- Activity (HREC [35]): inactive
- Activity (HREC [20]): inactive
- Activity (HREC [36]): inactive
- Activity (HREC [37]): inactive

SMILES: O=C(CCCN1CCC(O)(c2ccc(Cl)cc2)CC1)c1ccc(F)cc1 [HALOPERIDOL]
- IC50 ([11]; read-out: IC50): 2.28 µM
- IC50 ([11]; read-out: pIC50 (converted)): 2.29 µM
- Activity (HREC [38]): inactive
- Activity (HREC [39]): inactive
- Activity (HREC [40]): inactive

SMILES: CCCC(CCC)C(=O)O [VALPROIC ACID]
- Ki [6]: > 10 µM
- Ki [7]: > 10 µM
- IC50 ([8]; read-out: IC50): 1220 µM
- IC50 ([8]; read-out: pIC50 (converted)): 1220 µM
- IC50 ([9]; read-out: IC50): 1450 µM
- IC50 ([9]; read-out: pIC50 (converted)): 1450 µM
- IC50 ([10]; read-out: IC50): 1390 µM
- IC50 ([10]; read-out: pIC50 (converted)): 1390 µM
- IC50 ([11]; read-out: IC50): 1480 µM
- IC50 ([11]; read-out: pIC50 (converted)): 1480 µM
- Activity (HREC [34]): inactive
- Activity (HREC [35]): inactive
- Activity (HREC [20]): inactive
- Activity (HREC [36]): inactive
- Activity (HREC [37]): inactive
